Results from article PMC6300136 (Cancer chemotherapy and pharmacology, 2011).
Several values for one entry are separate records, joined by “and”; a condition that tells them apart may be missing. Equal values may be shown once. Entries after “also recorded” stand apart in the source; their conditions may differ. Read-outs that look alike come from different tables or passages of the source.

How the values were obtained:
tumor cell growth = conditions: inhibition of tumor cell growth in vitro; cited from earlier work
[1] = Plasma ultrafiltrate pharmacokinetics of satraplatin; assay type: in vivo, rhesus monkeys (Macaca mulatta)
Outline: (§1)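 Five adult male rhesus monkeys (7.3–14.9 kg) were fasted ≥6 h before and 2 h after dosing and given IV ondansetron 0.1 mg/kg (max 2 mg) beforehand. A single dose of test compound, 6 mg/kg (human equivalent 120 mg/m2) in 5% DMSO/0.9% saline, was infused over 1 h through a central venous catheter, with IV fluid hydration during and after.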

[2] = assay type: in vivo, rhesus monkeys (Macaca mulatta)
Outline: as §1

[3] = Tolerability of a single IV dose of satraplatin in non-human primates; assay type: in vivo, rhesus monkeys (Macaca mulatta); conditions: single 120 mg/m^2 (6 mg/kg) IV dose over 1 h in NHP
Outline: as §1

[4] = Stability of satraplatin spiked plasma at room temperature; assay type: in vitro ADME
[5] = cited from earlier work
[6] = brain microdialysis in the same NHP model; cited from earlier work
[7] = carboplatin administration every 4 weeks; cited from earlier work
[8] = cited from earlier work; remark: listed apart in the source
[9] = plasma UF, individual animal, 6 mg/kg IV over 1 h, 6 mg/kg
[10] = CSF from intralumbar catheter, animal 1, 6 mg/kg IV over 1 h

**Q.** Which “potency relative to parent drug satraplatin” value (tumor cell growth) does the source give for N.NC1CCCCC1.[Cl-].[Cl-].[Pt+2] [JM-118] here?
**A.** Its value is “up to 16 fold”.

**Q.** Which results are given for CC(=O)[O][Pt]([NH2])([Cl])([Cl])([NH]C1CCCCC1)[O]C(C)=O [Satraplatin, (OC-6–43)-bis(acetato)amminedichloro(cyclohexylamine)platinum]?
**A.** AUC0–24h in NHP after IV relative to humans at equivalent oral doses ([1]; plasma UF exposure, NHP IV versus human oral): approximately 20 fold; Tmax ([1]; plasma UF, individual animal, 6 mg/kg (120 mg/m^2) IV over 1 h, time after start of infusion, 6 mg/kg): 1.1 h and 1.0 h and 0.5 h; AUC0–48h [1, 9]: 33.2 µM·h and 27.4 µM·h and 22.6 µM·h and 29.2 µM·h; Cmax [1, 9]: 10.6 µM and 10.4 µM and 5.7 µM and 6.9 µM and 8.3 µM; Cl ([1]; plasma UF, individual animal, dose/AUC0–inf, 6 mg/kg IV over 1 h): 5.67 mL/min/kg and 5.17 mL/min/kg and 6.17 mL/min/kg and 6 mL/min/kg; T½ ([1]; plasma UF, individual animal, terminal half-life, 6 mg/kg IV over 1 h, 6 mg/kg): 13.4 h and 19.5 h and 18.8 h and 17.4 h and 25 h; Cl, median (range) ([1]; plasma UF, median (range) of 5 NHP): 0.36 (0.31–0.37) l/h/kg; AUC0–48h, median (range) ([1]; plasma UF, median (range) of 5 NHP, 6 mg/kg IV over 1 h): 29.2 (22.6–33.2) μM h; Tmax, median (range) ([1]; plasma UF, median (range) of 5 NHP, 6 mg/kg IV over 1 h, after start of infusion): 1.0 (0.5–1.1) h; AUC0–inf, median (range) ([1]; plasma UF, median (range) of 5 NHP, extrapolated to infinity): 32.1 (24.7–38.2) μM h; T½, median (range) ([1]; plasma UF, median (range) of 5 NHP, terminal half-life): 18.8 (13.4–25) h; Cmax [2, 10]: 0.62 µM; Tmax [2, 10]: 1.1 h; Ratio AUC0–48h CSF: AUC0–48h plasma UF ([2]; CSF penetration, individual animal, 6 mg/kg IV over 1 h, 6 mg/kg): 7.4% and 4.6% and 2.2% and 3.9%; AUC0–48h ([2]; CSF, individual animal, 6 mg/kg IV over 1 h, 6 mg/kg): 2.43 µM·h and 1.26 µM·h and 0.49 µM·h and 1.14 µM·h; AUC0–48h, median (range) ([2]; CSF, median (range) of NHP): 1.2 (0.49–2.43) μM h; AUC0–48 for CSF, median (range) ([2]; CSF, median, unit as printed in the results text): 1.2 µM; CSF penetration (Ratio AUC0–48h CSF: AUC0–48h plasma UF), median (range) ([2]; median (range) of NHP): 4.3 (2.2–7.4) %; Cmax ([2]; read-out: Cmax, median (range), CSF, median (range) of NHP): 0.09 µM; Tolerability [3]: well tolerated; also recorded: no adverse clinical or laboratory sequelae; stability of spiked plasma [4]: at least 2 h; accumulation factor ([5]; daily dosing in clinical trials): ≤ 4.1; half-life ([5]; human phase I trials after oral dosing, mean): 7 h

**Q.** With N.N.O=C([O-])C1(C(=O)[O-])CCC1.[Pt+2] [carboplatin] as the molecule, how does the CNS penetration [6] read?
**A.** The CNS penetration was under 5%.

**Q.** And the incidence of anaphylaxis [7]?
**A.** Its incidence of anaphylaxis is at most 22%.

**Q.** What about the CSF penetration ([8]; non-human primate model) of the same molecule?
**A.** Its CSF penetration is 2.6%.

**Q.** For N.N.[Cl][Pt][Cl] [cisplatin], which CSF penetration ([8]; in vivo) is on record?
**A.** Its CSF penetration is 3.7%.
